In series [1] the test system is HT-29. The series is described as follows: Cytotoxicity against human HT29 cells under hypoxic conditions after 4 hrs. The format is functional, cell-based. The settings on record: HT-29, 4 h.
Series [2] relates to HT-29. The series is described as follows: Ratio of IC50 for HT29 cells under oxic conditions to hypoxic conditions after 4 hrs. The format is functional, Homo sapiens.
The test system of series [3] is SiHa. The series is described as follows: Cytotoxicity against human SiHa cells under hypoxic conditions after 4 hrs. The format is functional, cell-based.
The subject of series [4] is SiHa. The series is described as follows: Ratio of IC50 for SiHa cells under oxic conditions to hypoxic conditions after 4 hrs. The format is functional, Homo sapiens.
Series [5] can be described thus: Solubility in culture medium in presence of 5% fetal calf serum. The format is physicochemical. The settings on record: culture medium with 5% fetal calf serum.
Series [6] deals with HT-29. The series is described as follows: Effect on human HT29 cells under hypoxic conditions assessed as drug level causing 10% clonogenic survival. The format is functional. An outline of the steps:
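HT29 suspensions (1 or 2 × 10^6 cells/mL) in serum-free medium were stirred under 5% CO2/95% N2 for 90 min. Drug was added from deoxygenated DMSO stock at a level giving about 10% survival at 1 h, and samples were taken up to 3 h. Clonogenic survival (14 days, methylene blue) was fitted with the HPLC concentration–time data, and the 10% survival exposure was interpolated.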

The test system of series [7] is HT-29. The series is described as follows: Diffusion coefficient, D in HT29 multicellular layers. It counts as ADME, cell-based. The settings on record: human. In short, it runs like this:
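HT29 multicellular layers were grown 3 days on collagen-coated Teflon membranes, equilibrated 60 min under 95% O2/5% CO2 at 37 °C, then placed in a diffusion chamber. Donor and receiver were sampled up to 5 h and assayed by HPLC. D came from fitting both profiles to a Fickian model with membrane and MCL in series, corrected by support-only Ds.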

Take `CC(C)c1ccc2c(c1)[n+]([O-])c(NCCN(C)C)n[n+]2[O-]`: the IC50 (commonly the point on the concentration scale where inhibition reaches its midpoint) came out at 1900 nM with HT-29 [1] and 1100 nM in the series on SiHa [3]. Besides, the “Ratio IC50” value in the series with HT-29 [2] is on record as 120; in the series with SiHa [4], 104. Besides, in series [5], the solubility (commonly the dissolved amount per volume that the medium holds) worked out at 42 mM. Further, the Activity in the series with HT-29 [6] stood at 11.6 µM·h.

With `CCN(CC)CCNc1n[n+]([O-])c2ccc(C(C)C)cc2[n+]1[O-]`, the IC50 in the series with HT-29 [1] turned out to be 2000 nM; in the series with SiHa [3], 800 nM. Also, the “Ratio IC50” value in the series on HT-29 [2] was 122; in the series with SiHa [4], 113. Besides, the solubility in series [5] came to 45 mM. The Activity with HT-29 [6] was found to be 18.6 µM·h.

`CC(C)c1ccc2c(c1)[n+]([O-])c(NCCN1CCOCC1)n[n+]2[O-]`: the IC50 worked out at 45100 nM in the series with HT-29 [1] and 15500 nM in the series with SiHa [3]. In addition, the results for the “Ratio IC50” value in the series with HT-29 [2] and in the series with SiHa [4] were 14 and 33, respectively. In series [5], the solubility stood at 30 mM. The Activity in the series on HT-29 [6] is 217.8 µM·h.

Turning to `CC(C)c1ccc2c(c1)[n+]([O-])c(NCCN1CCCCC1)n[n+]2[O-]`, the IC50 in the series with HT-29 [1] is 2700 nM; in the series with SiHa [3] it was 1100 nM. The “Ratio IC50” value in the series on HT-29 [2] is listed as 41; in the series with SiHa [4], 65. For the same compound, the solubility in series [5] came out at 18 mM. In addition, the Activity with HT-29 [6] was determined as 15.2 µM·h.

For `COc1ccc2c(c1)[n+]([O-])c(NCCCN1CCC(C#N)C1)n[n+]2[O-]` (configuration not stated), the IC50 was 40600 nM with HT-29 [1] and 31900 nM in the series with SiHa [3]. Besides, the results for the “Ratio IC50” value in the series with HT-29 [2] and in the series on SiHa [4] were 41 and 36, respectively. Moreover, the solubility in series [5] came to 47 mM. For the same compound, the Activity in the series with HT-29 [6] was 211.4 µM·h.

For the compound `COc1ccc2c(c1)[n+]([O-])c(NCCN1C(C)CCCC1C)n[n+]2[O-]` (configuration not stated), the values for the IC50 in the series on HT-29 [1] and in the series with SiHa [3] were 3900 nM and 1000 nM, respectively. Also, the “Ratio IC50” value was determined as 34 in the series on HT-29 [2] and 121 with SiHa [4]. Moreover, the solubility in series [5] was 29 mM. Further, the Activity in the series with HT-29 [6] stood at 26.1 µM·h.

Turning to `COc1ccc2c(c1)[n+]([O-])c(NCCN1CCOCC1)n[n+]2[O-]`, the IC50 in the series with HT-29 [1] is 103000 nM; in the series with SiHa [3], 40900 nM. The “Ratio IC50” value is reported as over 39 with HT-29 [2] and 70 in the series with SiHa [4]. Also, the solubility in series [5] is 48 mM.

Regarding `CC(C)(C)c1ccc2c(c1)[n+]([O-])c(NCCN1CCOCC1)n[n+]2[O-]`, the values for the IC50 in the series with HT-29 [1] and in the series with SiHa [3] were 61200 nM and 10900 nM, respectively. The “Ratio IC50” value is 13 in the series with HT-29 [2] and 55 in the series with SiHa [4]. Besides, the solubility in series [5] is 1.8 mM.

`CC1CCCC(C)N1CCNc1n[n+]([O-])c2ccccc2[n+]1[O-]` (configuration not stated): the IC50 in the series on HT-29 [1] stood at 2200 nM; in the series on SiHa [3], 900 nM. For the same compound, the “Ratio IC50” value was 15 with HT-29 [2] and 41 in the series on SiHa [4]. For the same compound, in the series on HT-29 [7], the D worked out at 6.81e-07 cm²/s. For the same compound, the solubility in series [5] is 48 mM. For the same compound, in the series on HT-29 [6], the Activity was 5.7 µM·h.

In the case of `[O-][n+]1nc(NCCN2CCCCC2)[n+]([O-])c2ccccc21`, the IC50 in the series on HT-29 [1] is 1800 nM; with SiHa [3] it was 1100 nM. Besides, the “Ratio IC50” value with HT-29 [2] came out at 24; in the series on SiHa [4], 55. The same compound displayed a D in the series on HT-29 [7] of 7.23e-07 cm²/s. Also, the solubility in series [5] is over 49 mM. In the series on HT-29 [6], the Activity is 2.8 µM·h.

With `CCCN(CCC)CCNc1n[n+]([O-])c2ccc(C(C)C)cc2[n+]1[O-]`, the IC50 in the series on HT-29 [1] stood at 4400 nM; in the series with SiHa [3], 900 nM. For the same compound, the “Ratio IC50” value with HT-29 [2] worked out at 35; in the series on SiHa [4] it was 65. In addition, the solubility in series [5] stood at 39 mM. The Activity in the series on HT-29 [6] turned out to be 41.6 µM·h.

For the compound `CCN(CC)CCNc1n[n+]([O-])c2ccc(C)cc2[n+]1[O-]`, the IC50 in the series on HT-29 [1] turned out to be 1000 nM; in the series on SiHa [3], 300 nM. Besides, the “Ratio IC50” value with HT-29 [2] was 51; in the series with SiHa [4] it was 35. The solubility in series [5] was over 49 mM. Further, in the series with HT-29 [6], the Activity was found to be 8.3 µM·h.

With `CN(C)CCCNc1n[n+]([O-])c2ccccc2[n+]1[O-]`, the IC50 is 3400 nM with HT-29 [1] and 2300 nM in the series with SiHa [3]. For the same compound, the “Ratio IC50” value in the series on HT-29 [2] was 49; with SiHa [4] it was 82. In the series with HT-29 [7], this compound had a D of 1.87e-07 cm²/s. For the same compound, the solubility in series [5] came out at 38 mM. Also, in the series with HT-29 [6], the Activity was 7.8 µM·h.

Regarding `CCN(CC)CCNc1n[n+]([O-])c2ccc(Cl)cc2[n+]1[O-]`, the IC50 in the series on HT-29 [1] stood at 300 nM; in the series with SiHa [3], 200 nM. Also, the “Ratio IC50” value in the series with HT-29 [2] turned out to be 43; in the series on SiHa [4], 28. In addition, the solubility in series [5] turned out to be 23 mM.

On to `Cc1ccc2c(c1)[n+]([O-])c(NCCCN1CCC(C#N)C1)n[n+]2[O-]` (configuration not stated), for which the IC50 is 14100 nM in the series on HT-29 [1] and 9200 nM with SiHa [3]. The “Ratio IC50” value in the series with HT-29 [2] and in the series on SiHa [4] was 54 in each case. For the same compound, the solubility in series [5] is 49 mM. Moreover, the Activity with HT-29 [6] worked out at 62.2 µM·h.

On to `COc1ccc2c(c1)[n+]([O-])c(NCCCN1CCOCC1)n[n+]2[O-]`, for which the IC50 in the series with HT-29 [1] was 22000 nM; with SiHa [3], 10200 nM. For the same compound, the “Ratio IC50” value with HT-29 [2] is given as over 8; in the series on SiHa [4], 447. Further, the solubility in series [5] was over 44 mM. Besides, the Activity in the series with HT-29 [6] was determined as 149.7 µM·h.

As to `CCOc1ccc2c(c1)[n+]([O-])c(NCCCN1CCOCC1)n[n+]2[O-]`, the IC50 was determined as 18000 nM with HT-29 [1] and 7600 nM in the series with SiHa [3]. Further, the “Ratio IC50” value is given as 52 in the series on HT-29 [2] and 140 in the series on SiHa [4]. The solubility in series [5] was over 51 mM. The Activity in the series with HT-29 [6] is 260.6 µM·h.

As to `CCCN(CCC)CCNc1n[n+]([O-])c2ccc(Cl)cc2[n+]1[O-]`, the values for the IC50 with HT-29 [1] and in the series with SiHa [3] were 600 nM and 300 nM, respectively. Moreover, the “Ratio IC50” value is reported as 9 in the series on HT-29 [2] and 21 in the series on SiHa [4]. In addition, the solubility in series [5] came to 0.6 mM.

With `CCN(CC)CCNc1n[n+]([O-])c2ccc(C(C)(C)C)cc2[n+]1[O-]`, the results for the IC50 with HT-29 [1] and with SiHa [3] were 4300 nM and 900 nM, respectively. Also, the “Ratio IC50” value in the series with HT-29 [2] stood at 37; with SiHa [4] it was 90. In addition, in series [5], the solubility was over 48 mM. In addition, in the series on HT-29 [6], the Activity was determined as 33.1 µM·h.

`[O-][n+]1nc(NCCN2CCCCC2)[n+]([O-])c2cc(Cl)ccc21`: the values for the IC50 with HT-29 [1] and with SiHa [3] were 400 nM and 200 nM, respectively. In addition, the results for the “Ratio IC50” value in the series with HT-29 [2] and in the series with SiHa [4] were 19 and 18, respectively. The same compound had a D with HT-29 [7] of 1.1e-06 cm²/s. Moreover, the solubility in series [5] was 3.2 mM.

As to `[O-][n+]1nc(NCCN2CCCC2)[n+]([O-])c2ccccc21`, the IC50 with HT-29 [1] amounted to 600 nM; in the series on SiHa [3] it was 200 nM. Further, the “Ratio IC50” value turned out to be 70 in the series on HT-29 [2] and 132 in the series with SiHa [4]. Moreover, the solubility in series [5] was found to be 61 mM. Moreover, in the series with HT-29 [6], the Activity stood at 3.6 µM·h.

For the compound `CCc1ccc2c(c1)[n+]([O-])c(NCCN1CCCCC1)n[n+]2[O-]`, the IC50 with HT-29 [1] amounted to 1500 nM; with SiHa [3] it was 1000 nM. Besides, the “Ratio IC50” value with HT-29 [2] was found to be 65; in the series with SiHa [4] it was 50. Further, the solubility in series [5] is 39 mM. The Activity in the series with HT-29 [6] came to 11.9 µM·h.

Turning to `CN(C)CCNc1n[n+]([O-])c2ccccc2[n+]1[O-]`, the IC50 in the series with HT-29 [1] amounted to 700 nM; with SiHa [3], 200 nM. The “Ratio IC50” value in the series on HT-29 [2] is 80; with SiHa [4] it was 157. Moreover, the solubility in series [5] was found to be 50 mM. The Activity with HT-29 [6] amounted to 3.2 µM·h.

These data come from ChEMBL document CHEMBL1138329, “Pharmacokinetic/pharmacodynamic model-guided identification of hypoxia-selective 1,2,4-benzotriazine 1,4-dioxides with antitumor activity: the role of extravascular transport” (J Med Chem, 2007).
